Active and inactive are the calls of the source. The rule behind the calls is not given here.
Tests used:
Type in all cases: functional
NCI/ADR-RES = assay: Growth inhibition of human NCI/ADR-RES cells at 10 uM after 48 hrs by coulter counter method; conditions: read-out: GI
How it was run: (§1)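 NCI 60-cell-line panel, single dose. Compound dissolved first in DMSO, then diluted in phosphate-buffered saline so that every final dilution held under 1% DMSO. Duplicate wells received cells at 6 × 10⁴ cells/ml. Controls held PBS/DMSO at the same dilution. Plates were incubated 48 h at 37 °C under 5% CO₂. Cells were then diluted 10-fold in saline and counted on a Coulter counter, with counts corrected for the dilution. Results are given as percent growth inhibition.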

[1] = Growth inhibition of human colon cancer cells after 48 hrs by coulter counter method; conditions: Cancer cell lines
How it was run: (§2)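 NCI 60-line panel cells. Compound is dissolved in DMSO and diluted in phosphate-buffered saline, with final DMSO below 1%. It is added in duplicate wells to cultures at 6 × 10⁴ cells/ml and held at 37 °C, 5% CO₂, humidified, for 48 h. Cells are diluted 10-fold in saline, counted by Coulter counter and dilution-corrected. Vehicle controls contain PBS plus DMSO.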

CCRF-CEM = assay: Growth inhibition of human CCRF-CEM cells at 10 uM after 48 hrs by coulter counter method; conditions: read-out: GI; how it was run: as §1
K562 = assay: Growth inhibition of human K562 cells at 10 uM after 48 hrs by coulter counter method; conditions: K562, 48 h, read-out: GI; how it was run: as §1
T47D = assay: Growth inhibition of human T47D cells at 10 uM after 48 hrs by coulter counter method; conditions: read-out: GI; how it was run: as §1
ACHN = assay: Growth inhibition of human ACHN cells at 10 uM after 48 hrs by coulter counter method; conditions: read-out: GI; how it was run: as §1
SF-268 = assay: Growth inhibition of human SF268 cells at 10 uM after 48 hrs by coulter counter method; conditions: SF-268, 48 h, read-out: GI; how it was run: as §1
A549 = assay: Growth inhibition of human A549 cells at 10 uM after 48 hrs by coulter counter method; conditions: A549, 48 h, read-out: GI; how it was run: as §1
EKVX = assay: Growth inhibition of human EKVX cells at 10 uM after 48 hrs by coulter counter method; conditions: read-out: GI; how it was run: as §1
MDA-MB-435 = assay: Growth inhibition of human MDA-MB-435 cells at 10 uM after 48 hrs by coulter counter method; conditions: MDA-MB-435, 48 h, read-out: GI; how it was run: as §1
NSCLC = assay: Growth inhibition of human NSCLC cells after 48 hrs by coulter counter method; how it was run: as §2
NCI-H522 = assay: Growth inhibition of human NCI-H522 cells at 10 uM after 48 hrs by coulter counter method; conditions: NCI-H522, 48 h, read-out: GI; how it was run: as §1
UO-31 = assay: Growth inhibition of human UO31 cells at 10 uM after 48 hrs by coulter counter method; how it was run: as §1
RPMI-8226 = assay: Growth inhibition of human RPMI8226 cells at 10 uM after 48 hrs by coulter counter method; conditions: RPMI-8226, 48 h, read-out: GI; how it was run: as §1
PC-3 = assay: Growth inhibition of human PC3 cells at 10 uM after 48 hrs by coulter counter method; conditions: PC-3, 48 h, read-out: GI; how it was run: as §1
[2] = Growth inhibition of human ovarian cancer cells after 48 hrs by coulter counter method; conditions: Cancer cell lines; how it was run: as §2
[3] = Growth inhibition of human renal cancer cells after 48 hrs by coulter counter method; conditions: Cancer cell lines; how it was run: as §2
NCI-H23 = assay: Growth inhibition of human NCI-H23 cells at 10 uM after 48 hrs by coulter counter method; conditions: NCI-H23, 48 h, read-out: GI; how it was run: as §1
[4] = Growth inhibition of human leukemia cells after 48 hrs by coulter counter method; conditions: Leukemia cell; how it was run: as §2
CAKI-1 = assay: Growth inhibition of human Caki1 cells at 10 uM after 48 hrs by coulter counter method; how it was run: as §1
786-0 = assay: Growth inhibition of human 786-0 cells at 10 uM after 48 hrs by coulter counter method; conditions: 786-0, 48 h, read-out: GI; how it was run: as §1
IGROV-1 = assay: Growth inhibition of human IGROV1 cells at 10 uM after 48 hrs by coulter counter method; how it was run: as §1
MDA-MB-468 = assay: Growth inhibition of human MDA-MB-468 cells at 10 uM after 48 hrs by coulter counter method; conditions: MDA-MB-468, 48 h, read-out: GI; how it was run: as §1
[5] = Growth inhibition of human CNS cancer cells after 48 hrs by coulter counter method; conditions: Cancer cell lines; how it was run: as §2
SN12C = assay: Growth inhibition of human SN12C cells at 10 uM after 48 hrs by coulter counter method; conditions: read-out: GI; how it was run: as §1
Melanoma cell = assay: Growth inhibition of human Melanoma cells after 48 hrs by coulter counter method; how it was run: as §2
OVCAR-8 = assay: Growth inhibition of human OVCAR8 cells at 10 uM after 48 hrs by coulter counter method; conditions: OVCAR-8, 48 h, read-out: GI; how it was run: as §1
NCI-H226 = assay: Growth inhibition of human NCI-H226 cells at 10 uM after 48 hrs by coulter counter method; conditions: NCI-H226, 48 h, read-out: GI; how it was run: as §1
U-251 = assay: Growth inhibition of human U251 cells at 10 uM after 48 hrs by coulter counter method; conditions: U-251, 48 h, read-out: GI; how it was run: as §1
TK-10 = assay: Growth inhibition of human TK10 cells at 10 uM after 48 hrs by coulter counter method; conditions: TK-10, 48 h, read-out: GI; how it was run: as §1
BT-549 = assay: Growth inhibition of human BT549 cells at 10 uM after 48 hrs by coulter counter method; conditions: BT-549, 48 h, read-out: GI; how it was run: as §1
HCT-15 = assay: Growth inhibition of human HCT15 cells at 10 uM after 48 hrs by coulter counter method; conditions: HCT-15, 48 h, read-out: GI; how it was run: as §1
SNB-75 = assay: Growth inhibition of human SNB75 cells at 10 uM after 48 hrs by coulter counter method; conditions: SNB-75, 48 h, read-out: GI; how it was run: as §1
UACC-62 = assay: Growth inhibition of human UACC62 cells at 10 uM after 48 hrs by coulter counter method; conditions: UACC-62, 48 h, read-out: GI; how it was run: as §1
SK-MEL-2 = assay: Growth inhibition of human SK-MEL-2 cells at 10 uM after 48 hrs by coulter counter method; conditions: SK-MEL-2, 48 h, read-out: GI; how it was run: as §1
MCF7 = assay: Growth inhibition of human MCF7 cells at 10 uM after 48 hrs by coulter counter method; conditions: MCF7, 48 h, read-out: GI; how it was run: as §1
SF-295 = assay: Growth inhibition of human SF295 cells at 10 uM after 48 hrs by coulter counter method; conditions: SF-295, 48 h, read-out: GI; how it was run: as §1
[6] = read-out: LC50 (the source's name)

`O=C1CN2N=C(c3ccccc3)SC2=N1` showed an inhibition of growth at 10 µM (NCI/ADR-RES) of 17.9%, a GI50 [1] of 9.4 µM and an LC50 [1] of 67.1 µM. The TGI [1] was 24.9 µM, the inhibition of growth at 10 µM (CCRF-CEM) was 88.2% and the inhibition of growth at 10 µM (K562) was 34.8%. For the same compound, the inhibition of growth at 10 µM (T47D) was 33.2%, the inhibition of growth at 10 µM (ACHN) was 29.5% and the inhibition of growth at 10 µM (SF-268) was 20%. The inhibition of growth at 10 µM (A549) was 39.2%, the inhibition of growth at 10 µM (EKVX) was 94.5% and the inhibition of growth at 10 µM (MDA-MB-435) was 30.4%. The GI50 (NSCLC) was 9.7 µM, the TGI (NSCLC) was 20.7 µM and the CC50 (NSCLC; [6]) was 55.7 µM. The inhibition of growth at 10 µM (NCI-H522) was 46.5%, the “growth inhibition (GI)” value (UO-31) was “Active” and the inhibition of growth at 10 µM (RPMI-8226) was 72.2%. The inhibition of growth at 10 µM (PC-3) was 30.1%, the GI50 [2] was 7.7 µM and the TGI [2] was 33.5 µM. It also gave a CC50 [2, 6] of 83.9 µM, a GI50 [3] of 8.9 µM and a TGI [3] of 16.6 µM. For the same compound, the CC50 [3, 6] was 42.3 µM, the inhibition of growth at 10 µM (NCI-H23) was 21.6% and the GI50 [4] was 4.1 µM. For the same compound, the TGI [4] was 25.9 µM, the CC50 [4, 6] was greater than 100 µM and the “growth inhibition (GI)” value (CAKI-1) was “Active”. For the same compound, the inhibition of growth at 10 µM (786-0) was 25.1%, the “growth inhibition (GI)” value (IGROV-1) was “Active” and the inhibition of growth at 10 µM (MDA-MB-468) was 61.5%. For the same compound, the GI50 [5] was 8.7 µM, the TGI [5] was 18.8 µM and the CC50 [5, 6] was 51.3 µM. It also gave an inhibition of growth at 10 µM (SN12C) of 32.9%, a GI50 (Melanoma cell) of 8 µM and an LC50 (Melanoma cell) of 51.4 µM. The TGI (Melanoma cell) was 20.1 µM, the inhibition of growth at 10 µM (OVCAR-8) was 35.3% and the inhibition of growth at 10 µM (NCI-H226) was 27.7%. The inhibition of growth at 10 µM (U-251) was 58.3%, the inhibition of growth at 10 µM (TK-10) was 25.4% and the inhibition of growth at 10 µM (BT-549) was 53.4%. The inhibition of growth at 10 µM (HCT-15) was 44.8%, the inhibition of growth at 10 µM (SNB-75) was 88.3% and the inhibition of growth at 10 µM (UACC-62) was 27.8%. For the same compound, the inhibition of growth at 10 µM (SK-MEL-2) was 14.1%, the inhibition of growth at 10 µM (MCF7) was 46.4% and the inhibition of growth at 10 µM (SF-295) was 90.6%.

Source: ChEMBL document CHEMBL1926577, “Novel 1,3,4-heterodiazole analogues: synthesis and in-vitro antitumor activity” (2012)
